ChEMBL document CHEMBL3763032, “Novel Small Molecule Inhibitors of Choline Kinase Identified by Fragment-Based Drug Discovery” (J Med Chem, 2016)
Activity calls are given as the source filed them. The rule behind the calls is not given here.

Key:
Choline kinase alpha [1] = molecular target: T1, Choline kinase alpha (Homo sapiens, UniProt P35790)
Target sequence in this assay (P35790 whole entry): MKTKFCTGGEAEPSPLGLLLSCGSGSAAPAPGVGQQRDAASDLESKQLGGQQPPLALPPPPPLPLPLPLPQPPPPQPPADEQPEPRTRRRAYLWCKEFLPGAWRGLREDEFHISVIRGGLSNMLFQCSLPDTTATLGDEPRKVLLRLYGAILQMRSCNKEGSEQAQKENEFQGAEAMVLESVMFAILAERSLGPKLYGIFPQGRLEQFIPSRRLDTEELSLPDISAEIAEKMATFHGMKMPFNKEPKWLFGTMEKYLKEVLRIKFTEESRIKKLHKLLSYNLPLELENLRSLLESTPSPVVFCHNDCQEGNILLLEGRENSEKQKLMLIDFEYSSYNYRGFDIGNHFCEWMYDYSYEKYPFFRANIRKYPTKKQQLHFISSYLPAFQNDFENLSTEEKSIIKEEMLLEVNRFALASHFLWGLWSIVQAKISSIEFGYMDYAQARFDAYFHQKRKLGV

Choline kinase alpha [2] = molecular target: T1, Choline kinase alpha; remark: listed apart in the source
Target sequence in this assay (P35790 whole entry): as above

Carbonic anhydrase 2 = Carbonic anhydrase 2 (Homo sapiens, UniProt P00918); assay: Binding affinity to carbonic anhydrase2 (unknown origin) by surface plasmon resonance assay
Procedure, shortened: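 Carbonic anhydrase II, used as the reference surface, amine-coupled at a density similar to the ChoKα1 surface. 25 °C, 2-fold dilution series (fragments top at 300 μM). Single-step kinetics (Biacore) or FastStep (SensiQ). Kd from 1:1 binding model fits.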

Choline kinase alpha [3] = molecular target: T1, Choline kinase alpha; remark: listed apart in the source
Target sequence in this assay (P35790 whole entry, looked up): as the sequence (P35790 whole entry) above

[4] = Effect on phosphocholine level in human MCF12A cells after 24 hrs by NMR analysis; assay type: ADME, cell-based; conditions: mcf-12a
Procedure, shortened: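 Cells grown with increasing compound concentrations or vehicle (DMSO) for 24 h, then counted and checked for viability by Trypan blue exclusion. 5 ×10^6 viable cells washed twice in ice-cold d-PBS and extracted by vortexing 30 s in 6 mL ice-cold 100% methanol. Intracellular choline and phosphocholine quantified by NMR.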

MDA-MB-468 [5] = assay: Cytotoxicity against human MDA-MB-468 cells expressing ChoKalpha after 72 hrs by CyQuant cell proliferation assay; assay type: functional; conditions: for GI50: Homo sapiens, MDA-MB-468, 72 h
Procedure, shortened: (§1)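 Cells from ATCC, used within 6 months, grown in the supplier-recommended medium. Treated with compound or vehicle for 72 h, then read by CyQuant proliferation kit. GI50 determined after correcting for cell count at time zero, with growth plotted as percent of vehicle-treated cells. Mean ±SD from ≥2 separate experiments.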

[6] = Cytotoxicity against human MCF10A cells after 72 hrs by CyQuant cell proliferation assay; assay type: cell-based, MCF-10A; conditions: for GI50 at 72 h: MCF10A cells; for %max: mcf-10a, 72 h
Procedure, shortened: as §1

Choline kinase alpha [7] = molecular target: T1, Choline kinase alpha; assay: Inhibition of ChoKalpha in human MDA-MB-415 cells assessed as reduction in phosphocholine level after 24 hrs by NMR analysis; assay type: cell-based
Target sequence in this assay (P35790 whole entry): as above

[8] = Induction of apoptosis in human MCF12A cells upto 40 uM after 24 hrs by caspase-3/7 assay; assay type: cell-based; conditions: mcf-12a
Procedure, shortened: (§2)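 Cells exposed to compounds for 24 h, then caspase activity measured with the Apo-ONE homogeneous caspase-3/7 assay. Apoptosis expressed as a percentage of vehicle-treated cells, from one representative experiment.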

MDA-MB-415 [9] = assay: Cytotoxicity against human MDA-MB-415 cells expressing ChoKalpha after 72 hrs by CyQuant cell proliferation assay; assay type: functional; conditions: for GI50: Homo sapiens, MDA-MB-415, 72 h
Procedure, shortened: as §1

[10] = Cytotoxicity against human MCF12A cells after 72 hrs by CyQuant cell proliferation assay; assay type: cell-based, MCF-12A; conditions: for GI50 at 72 h: MCF12A cells; for %max: mcf-12a, 72 h
Procedure, shortened: as §1

MDA-MB-415 [11] = assay: Induction of apoptosis in human MDA-MB-415 cells expressing ChoKalpha after 24 hrs by caspase-3/7 assay; assay type: functional, cell-based
Procedure, shortened: as §2

Choline kinase alpha [12] = molecular target: T1, Choline kinase alpha; assay: Reversible binding affinity to human N-terminal truncated ChoKalpha1 (75 to 457 residues) ChoKalpha1 by STD NMR analysis
Procedure, shortened: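 Saturation-transfer difference NMR primary screen. On-resonance irradiation was at 0.8 ppm and off-resonance at 30 ppm, with excitation-sculpting water suppression; 320 scans were averaged.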
Target sequence in this assay (P35790 whole entry, looked up): as the sequence (P35790 whole entry) above

Choline kinase alpha [13] = molecular target: T1, Choline kinase alpha; assay: Inhibition of ChoKalpha in human MDA-MB-468 cells assessed as reduction in phosphocholine level after 24 hrs by NMR analysis; assay type: cell-based
Target sequence in this assay (P35790 whole entry): as above

Choline kinase alpha [14] = molecular target: T1, Choline kinase alpha; assay: Inhibition of recombinant human ChoKalpha using choline as substrate by ultraviolet spectroscopic assay
Procedure, shortened: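 Coupled ATP-regeneration assay with recombinant human ChoKα1 (N-terminal His tag, pET28a, >95% pure) at 10–50 nM monomer. A340 read over 10–30 min. Initial rates taken across 2-fold inhibitor dilutions and fitted to a dose–response model for IC50.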
Target sequence in this assay (P35790 whole entry): as above

[15] = Cytotoxicity against human MCF10A cells after 72 hrs by MTT assay; assay type: cell-based; conditions: MCF-10A
MDA-MB-468 [16] = assay: Cytotoxicity against human MDA-MB-468 cells after 72 hrs by MTT assay; assay type: functional, cell-based; conditions: MDA-MB-468, 72 h

Compound | Kd (Choline kinase alpha [1]) [µM] | IC50 (Choline kinase alpha [2]) [µM] | Ka (Choline kinase alpha [3]) [mM⁻¹ s⁻¹] | other results
CN1CCCN(Cc2ccc3ccccc3c2)CC1 | 4.3 | 2.6 | – | –
O=C(N1CCCCCC1)N1CCNCC1 | 340 | > 300 | – | Kd (Carbonic anhydrase 2): 1400 µM
CN1CCCN(c2ccc(CO)cc2)CC1 | 194 | > 2000 | – | –
COc1ccc(-c2ccc(CN3CCCN(C)CC3)cc2)cc1 | 3.8 | 1.43 | – | –
CN1CCCN(Cc2ccc(-c3ccc(CN4CCCN(C)CC4)c(F)c3F)cc2)CC1 | 0.021 | 0.233 | 718 | –
Nc1cc(C(F)(F)F)ncn1 | 630 | > 300 | – | Kd (Carbonic anhydrase 2): 670 µM
CN1CCCN(Cc2ccc(-c3ccc(CN4CCCN(C)CC4)cc3C#N)cc2)CC1 | 0.01 | 0.066 | 676 | –
CN1CCCN(Cc2ccc(CN)cc2)CC1 | 132 | 87 | – | Kd (Carbonic anhydrase 2): 490 µM
COC(=O)c1ccc(-c2ccc(CN3CCCN(C)CC3)cc2)cc1 | 2.4 | 4.95 | – | –
CN1CCCN(Cc2ccc3ncccc3c2)CC1 | 4 | 3.9 | – | –
CN1CCCN(Cc2ccc(-c3ccccc3)cc2)CC1 | 3.7 | 1.48 | – | –
CN1CCCN(Cc2ccc(-c3ccc(N4CCN(C)CC4)cc3)cc2)CC1 | 0.769 | 1.3 | – | –
CN1CCCN(Cc2ccc(-c3ccc(CN4CCCN(C)CC4)cc3C#N)c(F)c2)CC1 | 0.099 | 0.085 | 112 | Activity [4]: Non-toxic; %max (MDA-MB-468 [5]): 139%; GI50 (MDA-MB-468 [5]): 7 µM; GI50 at 72 h [6]: 18 µM; %max [6]: 99%; IC50 (Choline kinase alpha [7]): 750 nM; Activity [8]: Non-toxic; %max (MDA-MB-415 [9]): 189%; GI50 (MDA-MB-415 [9]): 2 µM; GI50 at 72 h [10]: > 40 µM; %max [10]: 51%; Activity (MDA-MB-415 [11]): Active
CN1CCCN(Cc2ccc(-c3ccc(C(=O)N4CCCN(C)CC4)cc3)cc2)CC1 | 0.195 | 0.251 | – | –
Cc1cc(O)cc(C)c1C#N | – | – | – | Activity (Choline kinase alpha [12]): Active
CN1CCCN(Cc2ccc(-c3ccc(CN4CCCN(C)CC4)cc3)cc2)CC1 | 0.382 | 0.457 | 94 | %max (MDA-MB-468 [5]): 163%; GI50 (MDA-MB-468 [5]): 9 µM; GI50 at 72 h [6]: 27 µM; %max [6]: 77%; Activity [8]: Non-toxic; %max (MDA-MB-415 [9]): 158%; GI50 (MDA-MB-415 [9]): 4 µM; IC50 (Choline kinase alpha [13]): 2000 nM; GI50 at 72 h [10]: 31 µM; %max [10]: 64%; Activity (MDA-MB-415 [11]): Active
O[C@](CCc1ccccc1OC1CCOCC1)(c1ccccc1)C1CN2CCC1CC2 (some centres not stated) | – | – | – | IC50 (Choline kinase alpha [14]): 20 nM
CN1CCCN(Cc2ccc(-c3cc(F)c(CN4CCCN(C)CC4)c(F)c3)cc2)CC1 | 0.259 | 0.255 | 125 | –
CN1CCCN(Cc2ccc(-c3ccc(C(F)(F)F)cc3)cc2)CC1 | 4 | 2.6 | – | –
CN1CCCN(Cc2ccc(-c3ccc(CN4CCCN(C)CC4)cc3F)cc2)CC1 | 0.211 | 0.165 | 93 | –
CN1CCNCC(Cc2ccc3ncccc3c2)C1 (configuration not stated) | 7 | 17.2 | – | –
CN1CCCN(Cc2ccc(-c3ccc(CN4CCCN(C)CC4)c(Cl)c3)cc2)CC1 | 0.088 | 0.268 | 235 | –
CN(c1ccc(Cl)cc1)c1cc[n+](Cc2ccc(-c3ccc(C[n+]4ccc(N(C)c5ccc(Cl)cc5)c5ccccc54)cc3)cc2)c2ccccc12 [RSM-932A] | – | – | – | IC50 [15]: 7.1 µM; IC50 (MDA-MB-468 [16]): 2400 nM
